ARNT-TACC3 inh = ARNT/TACC3 interaction disruption | AlphaScreen His-ARNT PAS-B/GST-TACC3 binding, luminescence; TACC3 fragment carries E629A point mutation | inhibition, % at 9.99 µM | AID 623870 | 390,000 compounds, 0.66% hits;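 active = mean inhibition of replicates at least 50% and at least half of replicates each reaching 50%; inconclusive = half or more replicates reach 50% but mean below 50%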;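 note: 0% = complete ARNT plus TACC3 wells and 100% = ARNT alone without TACC3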
DENV2 CPE = protects cells from dengue virus 2 cytopathic effect | AID 651640 | DENV2-infected cells, cytopathic effect rescue, plate reader | 350,000 compounds, 1.7% hits | CPE inhibition, % at 9.99 µM; in the data active = CPE inhibition above about 20%, passing the limit was not always enough; inconclusive = no clear call, values can overlap the other calls; tested in BHK-21 cells;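 note: 0% = median of neutral control wells and 100% = median of positive control wells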
XiGFP reactiv = reactivates the inactive X chromosome in mouse fibroblasts; XiGFP mouse fibroblasts, % GFP-positive cells imaging, 3 d; cells co-treated with 5-aza-dC sensitizer; scaled so ellipticine positive control = 100%; activation, % at 7.58 µM; 360,000 compounds, 0.055% hits;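 active = mean normalized replicate activation at least 10% and every replicate at or above 10%; inconclusive = only one of the two criteria met; inactive = mean below 10% and not all replicates reach 10%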;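 note: 0% = median of on-plate neutral control wells and 100% = ellipticine 6 µM median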
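assay system = SV40-immortalized XiGFP fibroblast cells, line 68-5-11 | buffer or medium = DMEM plus 5-aza-dC sensitizer | doses = single-point pinned compound dosing | times = 3-day compound exposure, then 15 min fixation at room temperature | benchmarks = positive control ellipticine, 6 µM final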
SIRT5 inh = blocks human SIRT5 desuccinylation of peptide; Q9NXA8; Purified SirT5, succinyl-peptide AMC, trypsin-coupled fluorescence; inhibition, % at 15 µM; 330,000 compounds, 1.1% hits; AID 652115; in the data active = inhibition above about 15%; inconclusive = no clear call, values can overlap the other calls
Target sequence (Q9NXA8 whole entry, looked up): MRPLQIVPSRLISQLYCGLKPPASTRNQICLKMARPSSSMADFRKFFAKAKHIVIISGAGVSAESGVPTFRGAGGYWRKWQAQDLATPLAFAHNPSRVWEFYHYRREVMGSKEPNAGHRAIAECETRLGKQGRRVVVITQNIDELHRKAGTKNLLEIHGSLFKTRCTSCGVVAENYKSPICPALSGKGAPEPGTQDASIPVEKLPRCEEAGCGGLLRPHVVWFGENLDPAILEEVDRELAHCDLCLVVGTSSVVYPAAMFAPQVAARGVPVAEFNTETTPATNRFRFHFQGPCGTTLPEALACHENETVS
FGF22 binding = shifts melting point of recombinant human FGF22 | Q9HCT0 | recombinant FGF22 thermal shift, SYPRO orange fluorescence; percent of sucrose octasulfate shift, DMSO zero | activity (Tm shift, normalised), % at 9.99 µM | 340,000 compounds, 1.5% hits | AID 651658;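 active = mean Tm shift, scaled 0 neutral to 100 positive control, at about 1.3% or above, every replicate too, limit read from the data; inconclusive = no clear call, values can overlap the other calls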
Target sequence (Q9HCT0 whole entry, looked up): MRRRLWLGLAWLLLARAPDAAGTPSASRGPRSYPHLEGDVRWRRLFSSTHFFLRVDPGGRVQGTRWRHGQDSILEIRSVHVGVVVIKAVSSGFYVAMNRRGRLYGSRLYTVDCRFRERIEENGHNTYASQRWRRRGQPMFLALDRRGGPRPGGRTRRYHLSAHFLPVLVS
FN deposit inh = fibronectin deposition inhibition | 350,000 compounds, 0.086% hits | AH1F fibroblasts, Alexa488-fibronectin deposition fluorescence, overnight | inhibition, % at 12.6 µM;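 active = mean inhibition across replicates of 30% or more, regardless of how many single replicates reach that level; inconclusive = mean under 30% yet at least half of replicates reach 30%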;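 note: positive control wells lacked labelled fibronectin entirely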
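Material: AH1F fibroblasts assembling fluorescent fibronectin matrix; amount: 10000 AH1F cells/well; medium: DMEM, 2% serum; reagent: Alexa488-fibronectin, 24 nM final in well; dosing: single compound dose, delivered by pin transfer; incubation: 1 h adhesion, overnight exposure; detection: fluorescence after three HBSS washes, excitation 485 nm, emission 525 nm; measure: fibronectin deposition inhibition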
* hit, by the source's call; ? = inconclusive; . = no result shown. Rows were chosen to be rich in hits. Some 3.8% of all compounds tested hit in one or more screens of this group.

SMILES	ARNT-TACC3 inh	DENV2 CPE	XiGFP reactiv	SIRT5 inh	FGF22 binding	FN deposit inh
CCCNC(=O)N1CC2(C1)[C@H](c1ccccc1)[C@@H](CO)N2CC1CC1	.	4	0	2	.	-7
CCOc1ccc(NC(=O)CC2C(=O)N(c3ccccc3)C(=S)N2Cc2ccccn2)cc1 (configuration not stated)	12	.	.	.	.	-7
C[C@@H]1CN([C@@H](C)CO)C(=O)c2cc(NS(=O)(=O)c3ccccc3)ccc2O[C@@H](C)CCCCO[C@@H]1CN(C)CC1CCCCC1	4	55*	0	8	0	.
CCCC(=O)Nc1ccc2c(c1)C(=O)N(C)[C@H]1CC[C@@H](CC(=O)Nc3ccccc3)O[C@H]1CO2	2	-13	0	-10	0	-2
COc1cc(C(=O)Oc2c(CN3CCOCC3)cc(Cl)c3cccnc23)cc(OC)c1OC	70*	.	.	.	.	.
O=C(COC(=O)c1cc(Cl)nc2ccccc12)c1ccc(Cl)cc1	-16	63*	0	0	0	-9
O=C(O)c1cccc(N/N=C/C2=C(Cl)c3cc(Cl)ccc3SC2)c1	-7	4	0	1	43*	4
COc1ccc(S(=O)(=O)Nc2ccc3c(c2)C(=O)N([C@H](C)CO)C[C@@H](C)[C@@H](CN(C)Cc2ccc(C(F)(F)F)cc2)OCCCC[C@H](C)O3)cc1	-4	-6	0	17*	-1	8
C[C@H](CO)N1C[C@H](C)[C@@H](CN(C)Cc2ccc(C(=O)O)cc2)Oc2c(NC(=O)Cc3ccccc3)cccc2C1=O	2	53*	1	2	0	-10
COCCCNC(=O)C[C@@H]1C[C@@]2(C(=O)OC)CC(C)(C)CC=C2N(Cc2ccco2)C1=O	.	21*	0	0	0	0
O=c1[nH]c(=S)[nH]c2c1C(c1ccc(Br)cc1)c1c([nH]c(=S)[nH]c1=O)O2	-8	-3	0	67*	0	6
CCc1cnc(N2[C@H](C#N)[C@@H](c3ccc(-c4cccc(F)c4)cc3)[C@@H]2CO)s1	1	-1	0	3	0	-2
CCN1CCN(C(=O)c2cc(S(=O)(=O)Nc3ccc(S(C)(=O)=O)cc3)ccc2Cl)CC1	-11	.	0	-1	0	-8
COc1ccc(S(=O)(=O)N(C)C[C@H]2Oc3ccc(NS(=O)(=O)c4ccc(F)cc4)cc3CC(=O)N([C@@H](C)CO)C[C@@H]2C)cc1	.	77*	?	9	0	.
CC(C)C#Cc1ccc([C@@H]2[C@@H](CO)N3C(=O)CN(C(=O)c4ccc5c(c4)OCO5)C[C@H]23)cc1	.	5	?	20*	.	3
C[C@H]1CN([C@@H](C)CO)C(=O)Cc2cc(NS(=O)(=O)c3cccs3)ccc2O[C@H]1CN(C)S(=O)(=O)c1ccc(F)cc1	.	0	0	5	0	3
COc1ccc(NC(=S)NC(=NS(=O)(=O)c2ccc(Cl)cc2)c2ccccc2)cc1	-1	-4	0	.	0	.
COc1ccccc1NC(=O)N1CC(=O)N2[C@@H](CO)[C@H](c3ccc(C#CCC(C)C)cc3)[C@@H]2C1	.	.	0	.	.	.
Nc1nc(-c2ccc([N+](=O)[O-])cc2)cc(=O)[nH]1	-18	133*	0	5	0	2
C[C@@H]1CN([C@H](C)CO)C(=O)Cc2cc(NS(=O)(=O)c3ccc(F)cc3)ccc2O[C@@H]1CN(C)S(C)(=O)=O	-2	31*	0	0	0	5
CN(C(=O)CSCC(=O)Nc1ccc(Cl)cc1)C1CCCCC1	-5	62*	0	0	0	3
CN1C(=O)c2cc(NC(=O)c3ccc(F)cc3)ccc2OC[C@@H]2O[C@H](CC(=O)NCC3CC3)CC[C@@H]21	-15	-13	0	6	0	-34
COc1cc(NC(=O)Cc2nn(C)c(=O)c3ccccc23)cc(OC)c1OC	-1	2	.	-4	0	.
C[C@@H]1CN([C@@H](C)CO)C(=O)c2cc(-c3ccc(F)cc3)cnc2O[C@@H]1CN(C)C(=O)c1ccc(F)cc1	-7	10	-1	-1	0	-6
O=C(C[C@@H]1CC[C@@H]2[C@H](COC[C@H](O)CN2Cc2ccccc2F)O1)N1CCc2ccccc2C1	-4	-11	0	0	0	16
SMILES	ARNT-TACC3 inh	DENV2 CPE	XiGFP reactiv	SIRT5 inh	FGF22 binding	FN deposit inh
CN(C)CC(=O)Nc1ccc2c(c1)[C@H]1C[C@H](CC(=O)N(C)C)O[C@@H](CO)[C@H]1O2	.	.	0	.	.	3
CO[C@@H]1CN(C)C(=O)c2ccc(NC(=O)c3ccc(F)cc3)cc2OC[C@H](C)N(C(=O)CC2CC2)C[C@H]1C	.	0	0	1	0	1
CCC(=O)Nc1ccc(Cl)c(NC(=S)NC(=O)COc2ccccc2)c1	-7	.	0	0	44*	-5
O=C(Nc1ccncc1)Nc1cc(Cl)ccc1Cl	-7	-3	0	-2	0	-1
CC[C@H](C)[C@@H]1NC(=O)[C@@H](CC(C)C)NC(=O)[C@H](C(C)C)NC(=O)[C@H]2CSSC[C@H](NC1=O)C(=O)N2	.	7	0	2	0	34*
COC(=O)c1ccc2nc(-c3ccco3)c(Cc3ccsc3)n2c1	.	68*	0	-1	0	-10
Cn1c(SCC(=O)N/N=C/c2ccco2)nc2ccccc21	-3	2	0	0	43*	-2
CCOC(=O)c1cnc(-n2nc(C)cc2C)nc1N1CCOCC1	50*	.	.	.	.	1
C[C@H](CO)N1C[C@H](C)[C@@H](CN(C)Cc2ccccc2)Oc2ccc(N(C)C)cc2CC1=O	-3	6	0	-3	-1	.
C#CCOCCOCCOCCNc1nc(N2CCN(C(=O)[C@H](CCCN=C(N)N)n3cc(C(N)[C@@H](C)CC)nn3)CC2)nc(N2CCN(C(=O)[C@H](CC(N)=O)n3cc([C@@H](N)CC(N)=O)nn3)CC2)n1 (some centres not stated)	16	-5	0	-7	0	-14
O=C(NCCCn1ccnc1)/C(=C\c1ccco1)NC(=O)c1ccco1	57*	4	0	1	0	7
Cc1noc(C)c1NC(=O)Nc1ccc2c(c1)CC(=O)N([C@H](C)CO)C[C@@H](C)[C@@H](CN(C)Cc1ccc(-c3ccccc3)cc1)O2	.	?	0	16*	0	.
COC(=O)C(CC#Cc1ccc2c(c1)[C@]1(C(=O)N2)[C@H](c2ccccc2OCCO)N2[C@H](c3ccccc3)[C@H](c3ccccc3)OC(=O)[C@H]2[C@@H]1C(=O)N1CCc2cc(OC)c(OC)cc2C1)C(=O)OC	-1	-5	.	-2	-1	.
Cc1ccccc1N=C1Nc2ccccc2N[C@]12C[C@H]1CCC(=O)N3CC[C@@H](C2)[C@@H]13	29	148*	0	-4	0	-1
Cc1ccc(S(=O)(=O)N[C@@H]2C=C[C@H](CC(=O)N3CCN(c4ccccc4)CC3)O[C@@H]2CO)cc1	.	0	0	25*	0	-3
C[C@@H]1CN([C@H](C)CO)C(=O)c2cccc(N(C)C)c2O[C@@H]1CN(C)C(=O)Nc1ccc2c(c1)OCO2	6	27*	-1	9	0	-6
c1ccc(N2CCN(c3nc(-c4cccs4)nc4ccccc34)CC2)cc1	.	-7	0	-3	43*	1
COc1ccc(NC(=O)N(C)C[C@H]2OCCCC[C@H](C)Oc3ccc(NC(=O)Nc4c(C)noc4C)cc3C(=O)N([C@@H](C)CO)C[C@@H]2C)cc1	3	7	-1	-1	0	.

High-throughput results: PubChem BioAssay, Broad Institute
